pIC50: −log10 of the molar value. Active and inactive are the calls of the source. The rule behind the calls is not given here.
Assays:
[1] = tested on: SGC-7901; experiment: Activation of Hippo signaling pathway in human SGC-7901 cells assessed as decrease in c-MYC expression incubated for 48 hrs by Western blot analysis; format: cell-based; conditions: filed as activator, dose 20-60 nM
Procedure, shortened: (§1)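 Western blot on gastric cancer cells exposed to compound or DMSO at 20, 40 and 60 nM for 48 h. Cells were lysed, then the denatured lysates were separated by SDS-PAGE and transferred to PVDF. Membranes were blocked and probed with primary and then secondary antibodies. Hippo pathway proteins were detected.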

[2] = tested on: SGC-7901; experiment: Induction of apoptosis in human SGC-7901 cells assessed as downregulation of Bcl-xl at 20 to 60 nM incubated for 48 hrs by Western blot analysis; format: functional, cell-based; conditions: dose 20-60 nM
Procedure, shortened: (§2)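 Western blot on MGC-803 and SGC-7901 cells given 20, 40 and 60 nM compound or DMSO for 48 h. Denatured lysates were run on SDS-PAGE and transferred to PVDF, then probed with primary and secondary antibodies to detect apoptosis-related proteins.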

[3] = tested on: SGC-7901; experiment: Induction of apoptosis in human SGC-7901 cells assessed as increase in caspase-3 cleavage at 20 to 60 nM incubated for 48 hrs by Western blot analysis; format: functional, cell-based; conditions: dose 20-60 nM
Procedure, shortened: (§3)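 Cells grown in RPMI-1640 with 10% FBS, penicillin/streptomycin at 37 °C, 5% CO2. Exposure to 20, 40 or 60 nM for 48 h alongside DMSO control. Lysates denatured, resolved by SDS-PAGE, transferred to PVDF, blocked, then probed with primary and secondary antibodies.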

[4] = tested on: SGC-7901; experiment: Induction of cell cycle arrest in human SGC-7901 cells assessed as upregulation of Histone-H3 Ser10 at 20 to 60 nM incubated for 48 hrs by Western blot analysis; format: functional, cell-based; conditions: dose 20-60 nM; procedure, shortened: as §3
[5] = tested on: MGC-803; experiment: Induction of apoptosis in human MGC-803 cells assessed as upregulation of Bax at 20 to 60 nM incubated for 48 hrs by Western blot analysis; format: functional, cell-based; conditions: dose 20-60 nM; procedure, shortened: as §2
[6] = tested on: HCT-116; experiment: Antiproliferative activity against human HCT-116 cells assessed as reduction in cell viability incubated for 48 hrs by MTT assay; format: functional, cell-based; conditions: HCT-116, 48 h
Procedure, shortened: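 MTT assay. 5,000 cells per well in RPMI-1640 with 10% FBS and penicillin/streptomycin at 37 °C, 5% CO2. Compound added 24 h after seeding and left for 48 h. MTT was then added for 4 h at 37 °C, formazan dissolved in DMSO and absorbance read at 490 nm. IC50 calculated from three independent experiments.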

[7] = tested on: MGC-803; experiment: Induction of apoptosis in human MGC-803 cells assessed as upregulation of DR5 at 20 to 60 nM incubated for 48 hrs by Western blot analysis; format: functional, cell-based; conditions: dose 20-60 nM; procedure, shortened: as §2
[8] = tested on: SGC-7901; experiment: Activation of Hippo signaling pathway in human SGC-7901 cells assessed as downregulation of TEAD at 20 to 60 nM incubated for 48 hrs by Western blot analysis; format: cell-based; conditions: filed as activator, dose 20-60 nM; procedure, shortened: as §1
[9] = tested on: MGC-803; experiment: Induction of cell cycle arrest in human MGC-803 cells assessed as increase in G2/M phase accumulation incubated for 24 hrs by PI staining based flow cytometry analysis; format: functional; conditions: dose 20-60 nM
Procedure, shortened: (§4)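 Cells in RPMI-1640/10% FBS at 37 °C, 5% CO2, exposed to 20, 40 and 60 nM for 24 h before flow cytometric cell-cycle distribution analysis.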

[10] = tested on: SGC-7901; experiment: Inhibition of tubulin polymerization in human SGC-7901 cells assessed as increase in multiple nucleus formation at 20 to 60 nmol/L by DAPI staining based microscopic analysis; format: cell-based; conditions: dose 20-60 nmol/L
Procedure, shortened: (§5)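 Cells cultured in RPMI-1640 with 10% FBS at 37 °C, 5% CO2, treated 48 h with 20, 40 and 60 nM; stained for β-tubulin (green) and nuclei (blue) and examined by microscopy.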

[11] = tested on: SGC-7901; experiment: Inhibition of tubulin polymerization in human SGC-7901 cells assessed as decrease in microtubule formation at 20 to 60 nmol/L by DAPI staining based microscopic analysis; format: cell-based; conditions: dose 20-60 nmol/L; procedure, shortened: as §5
[12] = tested on: SGC-7901; experiment: Induction of apoptosis in human SGC-7901 cells assessed as late apoptotic cells at 60 nM incubated for 48 hrs by annexin V-FITC and PI staining based flow cytometry analysis (reference value: 2.4 %); format: functional
[13] = tested on: SGC-7901; experiment: Induction of cell cycle arrest in human SGC-7901 cells assessed as increase in G2/M phase accumulation incubated for 24 hrs by PI staining based flow cytometry analysis; format: functional; conditions: dose 20-60 nM; procedure, shortened: as §4
[14] = tested on: MGC-803; experiment: Induction of apoptosis in human MGC-803 cells assessed as upregulation of Bak at 20 to 60 nM incubated for 48 hrs by Western blot analysis; format: functional, cell-based; conditions: dose 20-60 nM; procedure, shortened: as §2
[15] = tested on: SGC-7901; experiment: Induction of apoptosis in human SGC-7901 cells assessed as downregulation of c-IAP2 at 20 to 60 nM incubated for 48 hrs by Western blot analysis; format: functional, cell-based; conditions: dose 20-60 nM; procedure, shortened: as §3
[16] = tested on: SGC-7901; experiment: Induction of apoptosis in human SGC-7901 cells assessed as downregulation of Mcl-1 at 20 to 60 nM incubated for 48 hrs by Western blot analysis; format: functional, cell-based; conditions: dose 20-60 nM; procedure, shortened: as §2
[17] = tested on: MGC-803; experiment: Induction of cell cycle arrest in human MGC-803 cells assessed as downregulation of Cyclin B1 at 20 to 60 nM incubated for 48 hrs by Western blot analysis; format: functional, cell-based; conditions: dose 20-60 nM; procedure, shortened: as §3
[18] = tested on: MGC-803; experiment: Activation of Hippo signaling pathway in human […] cells assessed as increase in LATS phosphorylation at 20 to 60 nM incubated for 48 hrs by Western blot analysis; format: cell-based; conditions: filed as activator, dose 20-60 nM; procedure, shortened: as §1
[19] = tested on: SGC-7901; experiment: Activation of Hippo signaling pathway in human SGC-7901 cells assessed as downregulation of YAP at 20 to 60 nM incubated for 48 hrs by Western blot analysis; format: cell-based; conditions: filed as activator, dose 20-60 nM; procedure, shortened: as §1
[20] = tested on: SGC-7901; experiment: Induction of apoptosis in human SGC-7901 cells assessed as upregulation of Noxa at 20 to 60 nM incubated for 48 hrs by Western blot analysis; format: functional, cell-based; conditions: dose 20-60 nM; procedure, shortened: as §3
[21] = tested on: MGC-803; experiment: Inhibition of tubulin polymerization in human MGC-803 cells assessed as increase in multiple nucleus formation at 20 to 60 nmol/L by DAPI staining based microscopic analysis; format: cell-based; conditions: dose 20-60 nmol/L; procedure, shortened: as §5
[22] = tested on: MGC-803; experiment: Induction of apoptosis in human MGC-803 cells assessed as increase in caspase-3 cleavage at 20 to 60 nM incubated for 48 hrs by Western blot analysis; format: functional, cell-based; conditions: dose 20-60 nM; procedure, shortened: as §2
[23] = tested on: SGC-7901; experiment: Induction of apoptosis in human SGC-7901 cells assessed as late apoptotic cells at 40 nM incubated for 48 hrs by annexin V-FITC and PI staining based flow cytometry analysis (reference value: 2.4 %); format: functional
[24] = tested on: MGC-803; experiment: Induction of apoptosis in human MGC-803 cells assessed as downregulation of c-IAP1 at 20 to 60 nM incubated for 48 hrs by Western blot analysis; format: functional, cell-based; conditions: dose 20-60 nM; procedure, shortened: as §2
[25] = tested on: MGC-803; experiment: Activation of Hippo signaling pathway in human […] cells assessed as downregulation of YAP at 20 to 60 nM incubated for 48 hrs by Western blot analysis; format: cell-based; conditions: filed as activator, dose 20-60 nM; procedure, shortened: as §1
[26] = tested on: MGC-803; experiment: Activation of Hippo signaling pathway in human […] cells assessed as decrease in Bcl-2 expression incubated for 48 hrs by Western blot analysis; format: cell-based; conditions: filed as activator, dose 20-60 nM; procedure, shortened: as §1
[27] = tested on: MGC-803; experiment: Induction of apoptosis in human MGC-803 cells assessed as upregulation of t-Bid at 20 to 60 nM incubated for 48 hrs by Western blot analysis; format: functional, cell-based; conditions: dose 20-60 nM; procedure, shortened: as §2
[28] = tested on: MGC-803; experiment: Activation of Hippo signaling pathway in human […] cells assessed as downregulation of TEAD at 20 to 60 nM incubated for 48 hrs by Western blot analysis; format: cell-based; conditions: filed as activator, dose 20-60 nM; procedure, shortened: as §1
[29] = tested on: MGC-803; experiment: Activation of Hippo signaling pathway in human […] cells assessed as decrease in c-MYC expression incubated for 48 hrs by Western blot analysis; format: cell-based; conditions: filed as activator, dose 20-60 nM; procedure, shortened: as §1

COc1ccc(CN(C(=O)CSc2nc3ccccc3s2)c2cc(OC)c(OC)c(OC)c2)cc1O
Activity [1]: Dose-dependent effect | Activity [2]: Active | Activity [3]: Active | Activity [4]: Active | Activity [5]: Active | pIC50 [6]: 6.74 | Activity [7]: Active | Activity [8]: Active | Activity [9]: Dose-dependent effect | Activity [10]: Active | Activity [11]: Active | Activity [12]: 47.3% | Activity [13]: Dose-dependent effect | Activity [14]: Active | Activity [15]: Active | Activity [16]: Active | Activity [17]: Active | Activity [18]: Active | Activity [19]: Active | Activity [20]: Active | Activity [21]: Active | Activity [22]: Active | Activity [23]: 6.8% | Activity [24]: Active | Activity [25]: Active | Activity [26]: Dose-dependent effect | Activity [27]: Active | Activity [28]: Active | Activity [29]: Dose-dependent effect

From ChEMBL document CHEMBL4765386, “Discovery of tertiary amide derivatives incorporating benzothiazole moiety as anti-gastric cancer agents in vitro via inhibiting tubulin polymerization and activating the Hippo signaling pathway” (Eur J Med Chem, 2020)
